Results reported in paper PMC11696060 (Nature Communications, 2025).

Legend:
[1] = tested on: wild-type Arabidopsis seedlings; assay: Hypocotyl elongation assay, wild-type Arabidopsis co-treated with KAR2; assay type: in vivo, Arabidopsis thaliana; details: 0.3 µM KAR2
[2] = tested on: wild-type Arabidopsis seeds; assay type: in vivo, Arabidopsis thaliana; details: after high temperature, 1 µM KAR2
Method in brief: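 Sterilized, stratified Columbia seeds (~30 per well) sown on 0.2% phytoagar containing 1 µM KAR₂ and a concentration series of test compound. Incubated at 30 °C under continuous white light (20 μmol m⁻² s⁻¹) 48 h, then 22 °C for 48 h. Germination % = germinated/total seeds per well; 6 biological replicates, means ± SE; one-way ANOVA with Tukey's HSD.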

O=C(N1CCc2ccccc21)n1ccnn1 [KK094]
Concentration at which KAR2-suppressed hypocotyl length is restored [1]: 0.3 µM | Concentration inhibiting the recovery of seed germination by KAR2 [2]: 100 µM
